PubChem BioAssay
The source made the active and inactive calls. Rule as the data show it, unless noted: active = inhibition above about 30%; inactive = the rest.

Assays:
[1] = Her2 expression decrease, cell viability multiplex – SKBR3 breast tumor cells, AlphaScreen, ATP viability, primary screen (AID 461;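 active = Her2 level under about 52% in both replicate screens, with viability over 70% of control, limit read from the data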;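 as to Her2 level: lower value means less Her2 protein in the cells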;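 as to viability: percent of carrier control wells set as 100% viability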); conditions: SKBR3 Her2 protein level, 18-24 h, measured here: SKBR3 viability, ATP luminescence, at 10 µM
[2] = biological target: Receptor tyrosine-protein kinase erbB-2 (Homo sapiens) (UniProt P04626); assay: as above; conditions: 18-24 h, at 10 µM, stronger effect = lower value
[3] = reduced viability of SK-BR-3 breast cancer cells – cell-based, 24 h, human, pilot screen (AID 572;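 active = viability at or below 10% of carrier control in both of two separate runs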;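 also: compound exposure lasted between 18 and 24 h rather than exactly 24 h; 100% = carrier-treated control wells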); conditions: SK-BR-3 viability, CellTiter-Glo luminescence, at 10 µM, stronger effect = lower value
[4] = HUVEC growth inhibition – cell-based, human, primary screen (AID 575;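 active = viability at or below 30% in both replicate assays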;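 also: 100% = median of untreated cell wells with 0.1% DMSO on each plate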); conditions: HUVEC proliferation, CellTiter-Glo luminescence, 72 h; at 10 µM; stronger effect = lower value
Outline: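 Assay system: primary human umbilical vein endothelial cells / Buffer or medium: endothelial basal medium with 2% FBS plus growth supplements / Compound dosing: one dose, 10 µM final, 0.1% DMSO / Timing: 72 h treatment at 37 °C / Signal: CTG luminescence / Benchmarks: 32 DMSO-only cell-control wells (high), 32 MePR drug-control wells (low) per plate / Plate: collagen-coated 384-well format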

[5] = H69AR cell proliferation blockers – human, duplicate replicates, primary screen (AID 580;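 active = viability at or under a set limit in both replicates, limit being median viability minus 3 SD, cut at about 48% in these data, passing the limit was not always enough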;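 also: 100% = mean luminescence of untreated wells and 0% = no signal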); conditions: H69AR lung tumor cells viability, ATP luminescence, 72 h; at 10 µM; stronger effect = lower value
[6] = MRP1 drug-resistance reversers in H69AR cells – cell-based, doxorubicin co-treatment, pilot screen (AID 601;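 active = viability loss from added drug above about 55%, and viability with drug at most 40%, in both replicates, limit read from the data, passing the limit was not always enough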); conditions: CellTiter-Glo, 72 h, at 10 µM; for differential viability (reversal): stronger effect = higher value
[7] = yeast transport mutant growth inhibition pilot in 384-well plates, post-Golgi transport modulator project (AID 636; in the data active = inhibition above about 31%); conditions: absorbance 615 nm, about 18 h, stronger effect = higher value
[8] = growth suppression of yeast trafficking mutant, preliminary HTS, modulators of trafficking downstream of Golgi apparatus project, 1536-format plate, OD 615 nm (AID 637); conditions: yeast transport mutant growth, absorbance 615 nm, 18 h; stronger effect = higher value
[9] = H69AR cells + 2 uM doxorubicin, measured here: viability with 2 uM doxorubicin, stronger effect = lower value
[10] = H69AR cells, compound alone cytotoxicity

Chain of Receptor tyrosine-protein kinase erbB-2 (Homo sapiens) (P04626 whole entry, looked up): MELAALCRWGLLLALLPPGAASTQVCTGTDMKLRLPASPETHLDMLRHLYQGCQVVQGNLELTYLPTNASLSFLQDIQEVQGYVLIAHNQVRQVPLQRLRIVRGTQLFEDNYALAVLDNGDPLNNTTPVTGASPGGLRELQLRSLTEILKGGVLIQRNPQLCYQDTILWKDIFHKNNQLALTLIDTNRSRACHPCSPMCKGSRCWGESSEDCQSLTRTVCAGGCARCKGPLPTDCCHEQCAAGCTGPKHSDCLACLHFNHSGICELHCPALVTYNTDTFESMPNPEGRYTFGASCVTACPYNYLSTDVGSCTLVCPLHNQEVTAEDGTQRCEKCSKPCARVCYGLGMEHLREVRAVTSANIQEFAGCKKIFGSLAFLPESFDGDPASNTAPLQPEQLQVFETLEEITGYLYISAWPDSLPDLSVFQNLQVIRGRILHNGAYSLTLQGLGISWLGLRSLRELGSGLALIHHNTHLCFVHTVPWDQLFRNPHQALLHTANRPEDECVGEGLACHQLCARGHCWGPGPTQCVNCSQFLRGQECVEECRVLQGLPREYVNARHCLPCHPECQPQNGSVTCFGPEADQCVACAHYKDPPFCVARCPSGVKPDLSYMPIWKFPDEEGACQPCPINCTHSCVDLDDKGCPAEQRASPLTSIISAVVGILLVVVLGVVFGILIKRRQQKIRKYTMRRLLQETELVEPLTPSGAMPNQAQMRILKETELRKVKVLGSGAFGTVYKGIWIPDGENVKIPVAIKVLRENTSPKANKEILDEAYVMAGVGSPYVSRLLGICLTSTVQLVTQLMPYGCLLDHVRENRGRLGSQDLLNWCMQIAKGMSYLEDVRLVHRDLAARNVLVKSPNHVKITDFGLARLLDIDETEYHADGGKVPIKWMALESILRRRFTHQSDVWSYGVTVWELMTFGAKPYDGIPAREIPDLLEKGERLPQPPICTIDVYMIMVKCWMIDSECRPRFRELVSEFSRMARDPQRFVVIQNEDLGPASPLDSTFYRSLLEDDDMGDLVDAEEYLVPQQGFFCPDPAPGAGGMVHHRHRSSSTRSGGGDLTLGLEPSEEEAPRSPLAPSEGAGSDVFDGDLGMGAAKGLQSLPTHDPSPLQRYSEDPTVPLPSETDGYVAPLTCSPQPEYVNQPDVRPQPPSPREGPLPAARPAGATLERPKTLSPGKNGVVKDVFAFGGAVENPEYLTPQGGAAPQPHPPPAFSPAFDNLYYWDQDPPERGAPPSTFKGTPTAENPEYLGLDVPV

| Compound | viability [1] [%] | Her2 level [2] | viability [3] | viability [4] | viability [5] | differential viability (reversal) ([6]; H69AR cells + 2 uM doxorubicin) | viability [6, 9] [%] | viability [6, 10] [%] | inhibition [7] | inhibition [8] |
| --- | --- | --- | --- | --- | --- | --- | --- | --- | --- | --- |
| COc1ccc(S(=O)(=O)N2CCC(C(=O)c3ccc4c(c3)OCCO4)CC2)cc1 | 88.5 | 108% (inactive) | 88.5% (inactive) | 61.7% (inactive) | 91.5% (inactive) | 7.49% (inactive) | 84 | 91.5 | -1.95% (inactive) | -8.69% (inactive) |
| O=C(c1ccco1)N1CCN(c2cccc(Cl)c2)CC1 | 101 | 103% (inactive) | 101% (inactive) | 88.1% (inactive) | 97.9% (inactive) | 5.25% (inactive) | 92.7 | 97.9 | -0.93% (inactive) | -9.68% (inactive) |
| O=C(CSc1nnc2ccccn12)NCCN1C(=O)CSC1=O | 134 | 85.5% (inactive) | 134% (inactive) | 92.5% (inactive) | 105% (inactive) | 11.8% (inactive) | 93.6 | 105 | -3.64% (inactive) | -0.32% (inactive) |
| CN(C)c1ccc(CNn2cnnc2)cc1 | 104 | 88.5% (inactive) | 104% (inactive) | 95.8% (inactive) | 100% (inactive) | -4.28% (inactive) | 105 | 100 | -4.08% (inactive) | 0.67% (inactive) |
| Cc1occc1-c1nnc(SCC(=O)NCC2CCCO2)n1C (stereo not given) | 86 | 96.5% (inactive) | 86% (inactive) | 92.2% (inactive) | 96.6% (inactive) | 2.64% (inactive) | 94 | 96.6 | -4.93% (inactive) | 18.7% (inactive) |
| O=C(CN1C(=O)CCSc2ccccc21)Nc1ccccc1 | 113 | 94% (inactive) | 113% (inactive) | 111% (inactive) | 104% (inactive) | 15.9% (inactive) | 88.2 | 104 | -7.67% (inactive) | -7.78% (inactive) |
| COC(=O)Cc1csc(N)n1 | 95 | 82.5% (inactive) | 95% (inactive) | 90.1% (inactive) | 93% (inactive) | 4.79% (inactive) | 88.2 | 93 | 0.92% (inactive) | -3.27% (inactive) |
| COc1ccc(-c2cn3c(C)c(C(=O)Nc4cc(NC(C)=O)ccc4OC)sc3n2)cc1 | 92 | 79.5% (inactive) | 92% (inactive) | 71.5% (inactive) | 20.2% (active) | -42.9% (inactive) | 63.1 | 20.2 | -5.73% (inactive) | -2.13% (inactive) |
| O=C(NCC(c1cccnc1)N1CCOCC1)c1cccs1 (stereo not given) | 101 | 75.5% (inactive) | 101% (inactive) | 89.6% (inactive) | 92.5% (inactive) | -0.595% (inactive) | 93.1 | 92.5 | -2.24% (inactive) | 11.2% (inactive) |
| CN(CCc1ccccn1)C(=O)CCNC(=O)Cn1cnc2ccccc2c1=O | 99.5 | 97.5% (inactive) | 99.5% (inactive) | 88.9% (inactive) | 96.4% (inactive) | 13.9% (inactive) | 82.5 | 96.4 | -2.86% (inactive) | -1.9% (inactive) |
| CS(=O)(=O)N1CCN(c2ccccc2NC(=O)c2cccs2)CC1 | 99.5 | 100% (inactive) | 99.5% (inactive) | 108% (inactive) | 91.3% (inactive) | -5% (inactive) | 96.3 | 91.3 | -1.17% (inactive) | 1% (inactive) |
| O=C(NC1CCCCC1)c1ccc(S(=O)(=O)N2CCCCC2)cc1 | 80.5 | 108% (inactive) | 80.5% (inactive) | 86% (inactive) | 74.9% (inactive) | -29.9% (inactive) | 105 | 74.9 | 4.29% (inactive) | -11.4% (inactive) |
| Cc1cccc2cc(CN(CC3CCCO3)C(=O)c3cnccn3)c(=O)[nH]c12 (stereo not given) | 116 | 105% (inactive) | 116% (inactive) | 96.9% (inactive) | 85.1% (inactive) | -2.77% (inactive) | 87.9 | 85.1 | -1.43% (inactive) | -0.67% (inactive) |
| COc1ncnc2c1N=C1CC(C)(C)CC(N)=C1S2 | 92.5 | 86% (inactive) | 92.5% (inactive) | 99% (inactive) | 87.5% (inactive) | 4.68% (inactive) | 82.8 | 87.5 | -5.07% (inactive) | -2.3% (inactive) |
| CC1CN(c2nc(-c3ccccc3)nc3ccccc23)CC(C)O1 (stereo not given) | 91 | 134% (inactive) | 91% (inactive) | 88.2% (inactive) | 85.4% (inactive) | 4.54% (inactive) | 80.9 | 85.4 | -3.72% (inactive) | -5.67% (inactive) |
| CCOC(=O)c1ccc(S(=O)(=O)NC2CCCCCCC2)n1C | 113 | 70% (inactive) | 113% (inactive) | 86.9% (inactive) | 104% (inactive) | -3.18% (inactive) | 107 | 104 | -1.49% (inactive) | 1.11% (inactive) |
| CCc1ccccc1OCCCCCNCCO | 85.5 | 91% (inactive) | 85.5% (inactive) | 93.3% (inactive) | 81.8% (inactive) | -5.63% (inactive) | 87.4 | 81.8 | -2.05% (inactive) | -1.5% (inactive) |
| Cc1cc(NC(=O)Cc2cn3ccsc3n2)n(-c2ccccc2)n1 | 91 | 103% (inactive) | 91% (inactive) | 91.8% (inactive) | 94.9% (inactive) | 5.08% (inactive) | 89.9 | 94.9 | -0.64% (inactive) | 0.33% (inactive) |
| CCOC(=O)C1=C(C)N=C2SCCC(=O)N2C1c1cc(Br)ccc1OC (stereo not given) | 94.5 | 91% (inactive) | 94.5% (inactive) | 107% (inactive) | 92% (inactive) | 1.69% (inactive) | 90.3 | 92 | -7.67% (inactive) | 0% (inactive) |
| CC(=O)Nc1ccc(OC(=O)c2cccnc2)cc1 | 111 | 116% (inactive) | 111% (inactive) | 116% (inactive) | 99.9% (inactive) | 15.1% (inactive) | 84.9 | 99.9 | -7.57% (inactive) | -3.17% (inactive) |
| COc1ccc(C2N(C(=O)c3ccccc3)CCN2C(=O)c2ccccc2)cc1 | 114 | 103% (inactive) | 114% (inactive) | 113% (inactive) | 103% (inactive) | 2.48% (inactive) | 100 | 103 | -1.04% (inactive) | 5.41% (inactive) |
| CCSc1nnc(NC(=O)C2CCCN(S(=O)(=O)c3cnc[nH]3)C2)s1 (stereo not given) | 105 | 97.5% (inactive) | 105% (inactive) | 89.9% (inactive) | 91.3% (inactive) | 1.98% (inactive) | 89.4 | 91.3 | -2.27% (inactive) | 2.83% (inactive) |
| O=C(CCn1c(=O)sc2ccccc21)Nc1nccs1 | 98.5 | 97% (inactive) | 98.5% (inactive) | 115% (inactive) | 108% (inactive) | 16.8% (inactive) | 91.5 | 108 | -2.6% (inactive) | -0.95% (inactive) |
| CCOC(=O)C1CCN(c2c(Nc3ccc4c(c3)OCCO4)c(=O)c2=O)CC1 | 82.5 | 100% (inactive) | 82.5% (inactive) | 88% (inactive) | 88.4% (inactive) | -0.805% (inactive) | 89.2 | 88.4 | 1.03% (inactive) | 3.17% (inactive) |
| CCOC(=O)Cc1c(C)c2c(O)cc(O)cc2oc1=O | 84.5 | 77.5% (inactive) | 84.5% (inactive) | 97.3% (inactive) | 99% (inactive) | 12.2% (inactive) | 86.8 | 99 | -6.27% (inactive) | 1.9% (inactive) |
| COc1ccc(-c2cc(C(=O)Nc3ccc(C)cc3)no2)cc1 | 121 | 114% (inactive) | 121% (inactive) | 109% (inactive) | 99.1% (inactive) | 9.35% (inactive) | 89.7 | 99.1 | -3.11% (inactive) | 41% (active) |
| Cc1ccc(-c2cc(C(=O)NCc3ccc4c(c3)OCO4)no2)cc1 | 96 | 77% (inactive) | 96% (inactive) | 84.9% (inactive) | 90.8% (inactive) | 5.94% (inactive) | 84.9 | 90.8 | -7.43% (inactive) | -0.33% (inactive) |
| COc1cccc(-n2c(SC3CCOC3=O)nc3ccccc3c2=O)c1 (stereo not given) | 94.5 | 99.5% (inactive) | 94.5% (inactive) | 88.2% (inactive) | 94.4% (inactive) | 10.5% (inactive) | 83.8 | 94.4 | -5.2% (inactive) | -6.03% (inactive) |
